Activity calls are given as the source filed them. No cut-off for these calls is given here.
What was measured:
[1] = tested on: L1210; assay: Binding affinity to mouse L1210 cell DNA assessed as DNA cross-linking activity at 10 to 50 uM using H33258 dye by rapid DNA renaturation assay; format: cell-based
[2] = tested on: DU-145; assay: Ratio of laromustine IC50 for compound IC50 for human DU145 cells expressing AGT; format: functional
[3] = tested on: EMT6; assay: Ratio of laromustine IC50 for compound IC50 for mouse AGT negative EMT6 cells; format: functional
[4] = tested on: DU-145; assay: Induction of AGT ablation in human DU145 cells assessed as [benzene-3H]-O6-benzylguanine binding at 80 uM after 2 hrs; format: functional
How it was run: (§1)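 DU145 human prostate carcinoma cells (about 42,000 AGT molecules/cell) were treated with 80 μM agent for 2 h or 4 h. Remaining AGT level was then measured relative to untreated cells.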

[5] = Half life in 1 mM potassium phosphate buffer at pH 7.4 at 50 uM by spectrophotometric analysis; format: physicochemical
[6] = tested on: DU-145; assay: Cytotoxicity against human DU145 cells expressing AGT after 4 to 24 hrs by clonogenic assay; format: functional; settings: read-out: LC50 (the source's name)
How it was run: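 Human prostate carcinoma cells with natural AGT expression (42,000 molecules/cell) were exposed to graded concentrations for 4 h or 24 h. LC50 was read from cytotoxicity curves.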

[7] = tested on: EMT6; assay: Cytotoxicity against mouse AGT negative EMT6 cells under aerobic conditions after 4 to 24 hrs by clonogenic assay; format: functional, cell-based; settings: for CC50: read-out: LC50 (the source's name)
How it was run: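 Murine mammary carcinoma cells lacking AGT expression were exposed to graded concentrations for short (4 h) or long (24 h) periods. LC50 was taken from cytotoxicity curves.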

[8] = tested on: DU-145; assay: Induction of AGT ablation in human DU145 cells assessed as [benzene-3H]-O6-benzylguanine binding at 80 uM after 4 hrs; format: functional; how it was run: as §1
[9] = tested on: DU-145; assay: Cytotoxicity against human DU145 cells expressing AGT after 4 to 24 hrs by clonogenic assay in presence of 100 uM of AGT inhibitor O6-BG; format: functional, cell-based
How it was run: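 DU145 cells (42,000 AGT molecules/cell) were pretreated with 100 μM O6-BG for 2 h, then exposed to graded drug concentrations. Cytotoxicity was then assessed.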

[10] = tested on: DU-145; assay: Cytotoxicity against human DU145 cells expressing AGT at 10 to 80 uM after 4 hrs by clonogenic assay; format: functional, cell-based
How it was run: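 DU145 human prostate carcinoma cells, which naturally express about 42,000 AGT molecules/cell, were exposed to graded drug concentrations for 4 h or 24 h. Cytotoxicity was expressed as LC50.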

SMILES | Activity [1] | Ratio IC50 [2] | Ratio IC50 [3] | Activity [4] | half-life at 50 µM [5] | CC50 [6] | CC50 [7] | Activity [8] | Activity [9] | Activity [10] | IC50 [7]
CN(N=O)C(=O)N(N(CCCl)S(C)(=O)=O)S(C)(=O)=O | Active | >12 | 12 | >80% | 10 min | 6.3 µM | 0.7 µM | >90% | Active | Active | –
CN(NS(C)(=O)=O)S(C)(=O)=O | – | – | – | – | – | 1600 µM | – | – | – | – | 3000 µM
CNC(=O)N(N(CCCl)S(C)(=O)=O)S(C)(=O)=O [LAROMUSTINE] | Active | – | – | – | – | > 80 µM | 8.3 µM | – | Active | Active | –
CS(=O)(=O)NN(CCCl)S(C)(=O)=O [VPN-4090CE] | Active | – | – | – | 0.55 min | – | – | – | – | – | –
CN(N(C(=O)N(CCCl)N=O)S(C)(=O)=O)S(C)(=O)=O | Active | – | – | Active | 13.4 min | – | – | Active | Active | Active | –

Reference: ChEMBL document CHEMBL2331310 (Bioorg Med Chem Lett, 2013)
